Drawing on ChEMBL document CHEMBL1127362, “Synthesis and pharmacological evaluation of isoindolo[1,2-b]quinazolinone and isoindolo[2,1-a]benzimidazole derivatives related to the antitumor agent batracylin” (J Med Chem, 1994), this text covers Net grain counts, Relative activity and IC50 for 15 compounds.

The species named for assay [1] is Rattus norvegicus. The assay is described as follows: Nuclear count minus the highest cytoplasmic count determined in rat hepatocytes for each cell. Type of assay: functional, Hepatocyte. An outline of the steps: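 Hepatocytes isolated from F-344 rats (220–300 g), ~5 × 10⁶ cells seeded on coverslips; after 2 h washed, refed with serum-free Williams medium E and exposed together to 10 μCi/mL tritiated thymidine (50–90 Ci/mmol) plus compound in DMSO. Autoradiography after 18–20 h; 20 cells counted per slide, triplicate per concentration, mean ± SD of two experiments. Positive requires net grains >0 with dose response.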

The test system of assay [2] is DNA topoisomerase II (Bos taurus). The assay can be described thus: Relative potency to cause 90% of topoisomerase II-mediated cleavage of liner 8.4-kb YEPG DNA.
In assay [3] the test system is CCRF-CEM. The assay is described as follows: Tested for the inhibitory activity against CCRF CEM T- cell leukemia cells. Type of assay: functional, cell-based. The settings on record: Homo sapiens. In a few lines:
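MTT microtiter tetrazolium assay; CCRF CEM cells seeded at 30 000 cells/well and allowed to attach. Each dose tested in four replicate plates, each with eight DMSO-only control wells.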

Where only a bound is given, the exact number is not on record here.

Consider `Cc1cccc2c1nc1n2C(=O)c2ccccc2-1`, for which the Net grain counts in assay [1] is -3.5. Also, the Relative activity in assay [2] was 0. Besides, the IC50 in assay [3] is more than 200 µM.

`O=C1c2ccccc2-c2nc3ccc(O)cc3n21` yielded a Relative activity in assay [2] of 0. In addition, in assay [3], the half-inhibitory concentration (IC50) was more than 200 µM.

`Nc1ccc2nc3n(c2c1)C(=O)c1ccccc1-3`: in assay [1], the Net grain counts was -4.4. The Relative activity in assay [2] was 0. The same compound yielded an IC50 in assay [3] of more than 200 µM.

`O=C1c2ccccc2-c2nc3ccccc3n21` had a Net grain counts in assay [1] of -7.4. Also, the Relative activity in assay [2] stood at 0. The same compound registered a concentration for half-maximal inhibition (IC50) in assay [3] of 68 µM.

`Cc1cccc(N2C(=O)c3ccccc3C2=O)c1[N+](=O)[O-]` had a Net grain counts in assay [1] of -4.1. The Relative activity in assay [2] is 0. The same compound had an IC50 in assay [3] of more than 200 µM.

Regarding `O=C1c2ccccc2C2=Nc3ccncc3CN12`, the Net grain counts in assay [1] is -5.2. The compound further displayed a Relative activity in assay [2] of 0.1. In assay [3], this compound displayed a half-inhibitory concentration (IC50) of 102 µM.

Regarding `Cc1cccc(N)c1N1C(=O)c2ccccc2C1=O`, the Net grain counts in assay [1] is listed as -8.7. Also, the Relative activity in assay [2] is 0. The compound also showed a 50% inhibitory concentration (IC50) in assay [3] of 71 µM.

Take `Cc1cccc2nc3n(c12)C(=O)c1ccccc1-3`: in assay [1], the Net grain counts is listed as -3.7. In assay [2], this compound returned a Relative activity of 0. The same compound came in with an IC50 in assay [3] of more than 200 µM.

`COc1ccc2nc3n(c2c1)C(=O)c1ccccc1-3` returned a Net grain counts in assay [1] of -3.6. Further, the Relative activity in assay [2] worked out at 0. The compound further had an IC50 in assay [3] of more than 200 µM.

Consider `O=C1c2ccccc2C2=Nc3ccc([N+](=O)[O-])cc3CN12`, for which, in assay [1], the Net grain counts worked out at 10.5. The compound further displayed a Relative activity in assay [2] of 0. In assay [3], this compound gave a concentration for half-maximal inhibition (IC50) of more than 150 µM.

In turn, `O=C1c2ccccc2-c2nc3ccncc3n21` came in with a Net grain counts in assay [1] of -10.5. The Relative activity in assay [2] worked out at 0. The half-inhibitory concentration (IC50) in assay [3] was more than 200 µM.

For `Nc1ccc2c(c1)CN1C(=O)c3ccccc3C1=N2` [DANIQUIDONE], the Net grain counts in assay [1] was found to be 93.1. This compound also showed a half-maximal inhibitory concentration (IC50) in assay [3] of 14 µM.

In assay [1], `COc1ccc(N)c(N2C(=O)c3ccccc3C2=O)c1` showed a Net grain counts of -8.9. Further, the Relative activity in assay [2] is 0. Further, the IC50 in assay [3] is more than 200 µM.

Compound `O=C1c2ccccc2C2=Nc3ccccc3CN12` had a Net grain counts in assay [1] of -4.5. Further, the Relative activity in assay [2] came to 1. In assay [3], this compound came in with a concentration for half-maximal inhibition (IC50) of 60 µM.

In turn, `COc1cc([C@@H]2c3cc4c(cc3[C@@H](O[C@@H]3O[C@@H]5CO[C@@H](C)O[C@H]5[C@H](O)[C@H]3O)[C@H]3COC(=O)[C@H]23)OCO4)cc(OC)c1O` [ETOPOSIDE] gave a Net grain counts in assay [1] of -7.5. For the same compound, in assay [3], half-maximal inhibition (IC50) was put at 0.002 µM.
